Screens (PubChem)
In the library only some 2.4% were active in any assay of this set; here they are far more common.
PGC1a acetyl inh – inhibitors of PGC1a acetylation signal, primary screen, cell-based, U2OS, AlphaScreen, inhibitor mode | 350,000 tested, 0.17% active | AlphaScreen anti-acetyl-lysine; with virally co-expressed GCN5 acetyltransferase | inhibition, % at 15.6 µM;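 active means every replicate shows inhibition of at least 40%; inconclusive means mean inhibition at least 40% but some replicate below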;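 further: 0% = neutral control wells and 100% = positive control wells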
S100A4 MyoIIA – inhibitors of S100A4-myosin IIA peptide binding, primary screen, biochemical, fluorescence polarization, TAMRA-MyoIIA peptide. Protein S100-A4 (Homo sapiens), P26447. inhibition, % at 10.7 µM. 360,000 tested, 0.14% active. AID 652163, 2013;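 active means mean inhibition of at least 70% across replicates, with every replicate also reaching that level; inconclusive means mean inhibition reaches 70% but some replicates fall short; inactive means mean inhibition below 70%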
Target sequence (P26447 whole entry, looked up): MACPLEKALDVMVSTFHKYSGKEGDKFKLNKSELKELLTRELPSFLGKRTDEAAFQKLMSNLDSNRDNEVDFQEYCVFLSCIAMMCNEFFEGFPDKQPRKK
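Test system: S100A4 monomer protein; Medium: HEPES pH 7.2 with CaCl2, KCl, NaCl, DTT, Triton; Probe or stimulus: TAMRA-labelled myosin IIA heavy-chain peptide probe, 5 nM; Doses: one dose per compound; Times: polarization read 5 min after assay mix addition, stable 5–60 min; Benchmarks: neutral control DMSO, positive control TFP.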
CASP6 VEID inh – human caspase-6 inhibitors, primary screen, biochemical, VEID-R110 fluorescence, single point, set 2. P55212. purified caspase-6, Z-VEID-R110 cleavage fluorescence. inhibition, % at 12.5 µM. 350,000 tested, 0.53% active;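 active means mean inhibition across replicates at least about 35%, with every replicate also reaching that limit, limit read from the data; inconclusive means only one of the two criteria met; inactive means neither criterion met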;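 further: 0% = median of neutral control wells and 100% = no fluorescence left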
Target sequence (P55212 24-179 limits assumed): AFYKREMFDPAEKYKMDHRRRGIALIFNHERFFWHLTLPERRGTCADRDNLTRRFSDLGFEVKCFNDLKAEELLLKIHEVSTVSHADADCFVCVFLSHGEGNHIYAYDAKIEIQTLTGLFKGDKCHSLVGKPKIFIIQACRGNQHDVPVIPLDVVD
Target sequence (P55212 194-293 limits assumed): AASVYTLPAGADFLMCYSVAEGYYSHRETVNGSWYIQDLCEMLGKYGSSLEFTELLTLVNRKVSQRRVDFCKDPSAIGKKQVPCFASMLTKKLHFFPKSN
rRNA inh HTS – reduced GFP signal of wild-type E. coli, primary screen, bacterial rRNA inhibitor project, GFP/RFP fluorescence, OD600, single point. E. coli WT GFP vs humanized-ribosome RFP mutants, 24 h; active compounds read low; DMSO median 0, no signal -100. GFP signal change (wild-type ribosome), % (test concentration not listed). 350,000 tested, 1.6% active. AID 720706, 2013;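 active means significant combined selectivity score with lowered wild-type GFP, culture density cut under 30%, mutant RFP and density less affected; inactive means any of these conditions unmet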
ARNT-TACC3 inh – disruptors of ARNT/TACC3 protein interaction, primary screen, biochemical, AlphaScreen, single concentration | inhibition, % at 9.99 µM | AlphaScreen His-ARNT PAS-B/GST-TACC3 binding, luminescence; TACC3 fragment carries E629A point mutation | 390,000 tested, 0.66% active | Transforming acidic coiled-coil-containing protein 3 (Homo sapiens), Q9Y6A5;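 active means mean inhibition of replicates at least 50% and at least half of replicates each reaching 50%; inconclusive means half or more replicates reach 50% but mean below 50%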;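 further: 0% = complete ARNT plus TACC3 wells and 100% = ARNT alone without TACC3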
ERAP1 HTS inh – human ERAP1 aminopeptidase inhibitors, primary screen, biochemical, single point, plate reader; AID 652197, 2013; recombinant ERAP1, Leu-AMC fluorescence, 60 min; 340,000 tested, 0.15% active; Endoplasmic reticulum aminopeptidase 1 (Homo sapiens), Q9NZ08; inhibition, % at 10.7 µM;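 active means mean replicate inhibition of at least 30%, or all replicates individually reaching that 30% level; inactive means mean below 30% and not every replicate reaching it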;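 further: 0% = neutral control wells and 100% = L-leucinethiol positive control wells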
* marks the source's active call; other numbers are inactive results; ? = inconclusive; . = no result given; ! = a repeat was not active.

SMILES	PGC1a acetyl inh	S100A4 MyoIIA	CASP6 VEID inh	rRNA inh HTS	ARNT-TACC3 inh	ERAP1 HTS inh
CN1C(=O)/C(=C/C=C/c2ccco2)C(=O)NC1=S	5	-12	76*	16	-15	2
C=CCn1c(O)c(/C=N/NC(=O)c2ccncc2)c(=O)[nH]c1=O	-13	4	1	-4	78*	0
C/C(=N\NC(=O)c1ccccc1O)c1c(O)n(C2CCCCC2)c(=O)[nH]c1=O	4	2	4	-18*	7	-1
CC(C)OP(=O)(OC(C)C)C(NCc1ccccc1)c1ccccc1 (configuration not stated)	3	0	-7	-20*	-4	-3
O=c1[nH]c(O)c(N=Nc2cc([N+](=O)[O-])ccc2O)c(=O)[nH]1	-10	-15	8	3	57*	19
O=c1c2ccccc2nc(/C=C/c2ccccc2O)n1-c1ccccc1O	.	-8	8	-16	.	1
C[C@H](CO)N1C[C@H](C)[C@@H](CN(C)C(=O)Oc2ccccc2)OCc2ccccc2-c2c(n(C)c3ccccc23)C1=O	.	.	.	-5	.	.
Cc1ccc(C[n+]2c(-c3ccc(C)cc3)cc(-c3ccc(C)cc3)cc2-c2ccc(C)cc2)cc1	67*	.	.	.	14	.
NC(=O)c1cn(C2OC(CO)C(O)C2O)c2ncnc(N)c12 (configuration not stated)	93*!	-27	1	9	-5	5
CC1Oc2cc3c(-c4c(O)cc(O)c5c(O)c6c(cc45)OC(C)C(C)C6=O)c(O)cc(O)c3c(O)c2C(=O)C1C (configuration not stated)	26	.	.	.	80*	.
CN(C)c1ccc(/C=C/[N+](=O)[O-])cc1	.	-2	2	-18*	-1	3
O=C(Cc1cccnc1)N1CCCCN2[C@H](CO)[C@@H](c3ccc(C#CC4CCCC4)cc3)[C@@H]2C1	-10	7	-3	-57	-1	4
O=C(Cc1ccccn1)N1CCCCN2[C@@H](CO)[C@H](c3ccc(C#Cc4ccccc4)cc3)[C@@H]2C1	-2	-6	-4	-55	10	0
Cc1c(N=Nc2c(O)[nH]c(=O)[nH]c2=O)c(=O)n(-c2ccccc2)n1C	4	2	41*	24	65*	9
C/C(=N\NC(=O)c1ccccc1)c1c(O)n(C2CCCCC2)c(=O)[nH]c1=O	9	0	1	3	2	-2
CSCCC(NC(=O)CCC(=O)OC1CC[C@H]2[C@@H]3CC[C@H]4CC(=O)CC[C@]4(C)[C@H]3CC[C@]12C)C(=O)O (some centres not stated)	7	-1	-1	-24*	-8	-2
CC(=O)N1C[C@@H]2N[C@H](C1)C2c1ccccc1 (some centres not stated)	.	.	.	0	.	.
CNC(=O)OCCc1nccn1C	4	.	.	.	-6	.
Cn1c(O)c(/C=N/NC(=O)c2ccncc2)c(=O)[nH]c1=S	6	-63	-4	10	.	11
CC[C@@H](CO)NC(=O)[C@@H]1C=C2c3cccc4c3c(cn4C)C[C@H]2N(C)C1	-2	21	73*	1	6	3
O=c1c2ccccc2nc(/C=C/c2ccccc2F)n1-c1ccccc1O	.	3	3	-24*	2	3
COC(=O)[C@H]1[C@H](CO)[C@H]2Cn3c(ccc(-c4cccc(OC)c4)c3=O)[C@@H]1N2C(=O)c1cnccn1	2	7	2	-1	3	4
O=C(O)[C@@H]1[C@@H](CO)[C@@H]2Cn3c(ccc(-c4ccncc4)c3=O)[C@H]1N2C(=O)C1CC1	.	.	.	4	.	.
